HCV NS3 hel inh = HCV NS3 helicase inhibition. AID 1800. inhibition, % at 10.9 µM. 0.56% of 290,000 active. NS3 helicase DNA unwinding, Cy5 molecular beacon fluorescence;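 active = inhibition above the mean of all tested compounds plus 3 SD, set per campaign, cut at about 35% in these data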;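 also: 0% = DMSO wells and 100% = thioflavine S control wells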
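System: HCV NS3 helicase fragment; control set: DMSO and thioflavine S; technique: Cy5 fluorescence at 0 and 60 min, beacon hairpin quenching; reagent: beacon DNA duplex substrate plus ATP; replicates: singlicate; schedule: 1 h reaction at 25 °C, ATP-initiated; medium: MOPS buffer pH 6.5 with MgCl2, DTT, Tween20, BSA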
IMP-1 inhibitor = inhibitors of Pseudomonas aeruginosa IMP-1 metallo-beta-lactamase | 0.45% of 290,000 active | inhibition, % at 5.6 µM | purified IMP-1, nitrocefin hydrolysis, epi-absorbance fluorescence;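 active = inhibition above the mean plus 3 SD of all compounds in the same screening run, cut at about 4.5% in these data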;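 also: 0% = IMP-1 with DMSO and 100% = DMSO wells lacking enzyme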
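System: purified IMP-1; amount: IMP-1 0.2 nM before substrate addition; compound: single dose, 5.6 µM; times: 25 °C, 15 min preincubation, 25 min reaction; signal: Epi-absorbance via hydrolysed-nitrocefin quenching of white-plate fluorescence, 480/530 nm, EDTA stop; benchmarks: DMSO with and without IMP-1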
DNA FID counter = displaces DNA intercalator in HCV helicase counter-screen | inhibition, % at 7.9 µM | AID 1845 | DNA fluorescent intercalator displacement, fluorescence | 0.17% of 290,000 active; in the data active = inhibition above about 37%;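 also: 0% = vehicle and 100% = reference compound; higher means more ethidium bromide displaced from hairpin DNA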
VIM-2 inh = inhibitors of Pseudomonas aeruginosa VIM-2 metallo-beta-lactamase; purified VIM-2, nitrocefin hydrolysis, epi-absorbance fluorescence; inhibition, % at 5.6 µM; 0.89% of 290,000 active;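 active = inhibition above the mean of all tested compounds plus 3 SD, cutoff set per screening run, cut at about 7.5% in these data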;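 also: red hydrolysis product quenches plate fluorescence so inhibitors raise well fluorescence; 0% = enzyme with DMSO and 100% = DMSO without enzyme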
SUMO HTRF inh = inhibitors of human SUMOylation (UBC9) | 0.36% of 290,000 active | inhibition, % at 35 µM | HTRF SUMOylation assay, SAE1/SAE2 + UBC9, in vitro | AID 2006; in the data active = inhibition above about 50%, passing the limit was not always enough
Target sequence (P63279 whole entry, looked up): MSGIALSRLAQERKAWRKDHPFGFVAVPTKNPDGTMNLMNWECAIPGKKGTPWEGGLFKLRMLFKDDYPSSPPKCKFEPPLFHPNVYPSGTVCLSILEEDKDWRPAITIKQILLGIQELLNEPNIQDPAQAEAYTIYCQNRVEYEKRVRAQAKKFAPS
Active calls of the source: *; x = no result shown. An excerpt weighted towards active compounds, which were near 2.1% of everything screened.

SMILES	HCV NS3 hel inh	IMP-1 inhibitor	DNA FID counter	VIM-2 inh	SUMO HTRF inh
CC(NC(=O)C1CCN(S(=O)(=O)c2ccc(Br)s2)CC1)c1ccccc1 (stereo not given)	-3	-2	-33	-2	-7
CSCCC(NC(=O)C1CC1)c1nc2ccccc2[nH]1 (stereo not given)	1	4.8*	0	0	25
CCOC(=O)c1c(-c2ccccc2)oc2ccc(OC(C)=O)cc12	-3	-3	-11	-4	17
COCCn1c(N)c(C#N)c2nc3ccccc3nc21	8	-3	1	0	81*
CC1CCCN(c2nc3ccccc3nc2C(C#N)S(=O)(=O)c2ccccc2)C1 (stereo not given)	15	-3	-6	-3	50*
CCc1ccc(NC(=O)CCc2c(C)nn(-c3ccc(N4CCCCC4)nn3)c2C)cc1	-22	-3	-38	-3	-7
Cc1cc(NS(=O)(=O)c2ccc(NC(=O)CCCOc3ccccc3C)cc2)no1	2	-3	-32	-3	15
Cc1ccc(-c2c3c([nH]c(=S)c2C#N)CCCC3)o1	31	9.7*	-16	2	30
O=C1NC(=O)/C(=C/c2cccc3ccccc23)S1	11	-6	-20	0	12
CC1=CC(C)(C)N(C(=O)CNC2CCCC2)c2cc(C)ccc21	31	34*	24	-5	13
Cc1cc(=O)oc2c(C)c(OC(C)C(=O)NCC(O)c3ccccc3)ccc12 (stereo not given)	-6	0	-26	4	19
COc1ccc(C(=O)Nc2nnc(-c3ccco3)s2)cc1	26	7.3*	2	1	-1
CCn1c(=O)c2sccc2n2c(CCCC(=O)NCc3cccnc3)nnc12	8	-4	-7	3	13
CCSc1nnc2c3cc(CC)ccc3n(C)c2n1	-5	-3	-26	8.2*	0
Cc1ccc(Cn2ccc(NC(=O)c3nn(C)cc3[N+](=O)[O-])n2)cc1	1	-2	-1	-1	2
O=C1CSC(=S)N1c1ccc(F)cc1	-10	0	-10	0	21
COc1cc(/C=C2\SC(=O)N(c3ccc(Cl)cc3)C2=O)cc([N+](=O)[O-])c1O	0	2	-11	-4	95*
Cc1ccc(S(=O)(=O)C(C#N)c2nc3ccccc3nc2N2CCCCC2)cc1 (stereo not given)	x	x	x	x	83*
O=C(c1nn2c(C(F)(F)F)cc(-c3ccccc3)nc2c1Cl)N1CCN2CCCC2C1 (stereo not given)	-4	-1	2	9.1*	6
CCCN1CCN(C(=S)Nc2ccc3nc(N4CCN(CC)CC4)cc(C)c3c2)CC1	3	-2	50*	5	23
Cc1cccc(OCC(O)Cn2c(=N)n(CCN3CCCCC3)c3ccccc32)c1 (stereo not given)	-44	-4	39*	-1	4
Cc1ccc(S(=O)(=O)C(C#N)c2nc3ccccc3nc2N2CCN(C)CC2)cc1 (stereo not given)	-2	-4	-10	-2	38
O=C(NCc1ccc(Cl)cc1)C1CCC(CNS(=O)(=O)c2ccccc2)CC1 (stereo not given)	3	-2	-32	-5	3
CCN(CC)CCNC(=O)c1c(O)c2cccc3c2n(c1=O)CCC3	-3	-6	10	11*	-11
COc1ccc(-c2csc(NC(=O)Cc3cccc4ccccc34)c2C(=O)O)cc1	-14	7.7*	-25	0	24
SMILES	HCV NS3 hel inh	IMP-1 inhibitor	DNA FID counter	VIM-2 inh	SUMO HTRF inh
O=C(CCCCCl)Nc1c2c(nc3ccccc13)CCC2	-8	-5	1	-2	1
COc1ccc(N2CCN(CCCNC(=O)C(=O)c3c[nH]c4ccccc34)CC2)cc1	-33	-1	10	-3	10
Cc1c(OCC(=O)N[C@H](C(=O)O)c2ccccc2)ccc2c3c(c(=O)oc12)CCCC3	2	-5	-28	12*	28
CCCCCCNC(=O)c1c(O)c2cccc3c2n(c1=O)CCC3	-7	-3	0	-3	0
Cc1c(O)ccc2c(CN3CCN(Cc4ccccc4)CC3)cc(=O)oc12	-7	0	-4	0	44
COc1ccc(NC(=O)c2ccccc2NS(C)(=O)=O)cc1OC	0	-6	-3	-2	-26
CCCCN(CC)CCNC(=O)c1cc2c(-c3ccccc3F)nn(C)c2s1	-77	-2	13	9.3*	29
CCOC(=O)c1c(-c2ccccc2)oc2ccc(OCC(O)CN(C)C)cc12 (stereo not given)	-61	-3	22	8.9*	40
COc1ccc(OCC(O)Cn2c(=N)n(Cc3ccccc3)c3ccccc32)cc1 (stereo not given)	-89	1	48*	2	2
Cc1ccc2nc3c(cc(C(=O)NCC4CCCO4)c(=N)n3C3CCCC3)c(=O)n2c1 (stereo not given)	15	-5	-10	7.9*	34
O=C(Nc1ccc2c(c1)OCO2)c1cc2nc(C3CC3)cc(C(F)(F)F)n2n1	5	-2	-3	-1	-11
COc1cccc(CN(C(=O)Cc2c[nH]c3ccccc23)C(C(=O)NC2CCCCC2)c2ccc(C)o2)c1 (stereo not given)	14	22*	-37	-2	-15
COc1ccccc1CNC(=O)c1c(N)n(CCCN2CCOCC2)c2nc3ccccc3nc12	-66	-4	-2	2	52*
O=C(Nc1nnc(-c2ccccc2F)s1)Nc1ccccc1F	5	-1	0	-4	10
COc1ccc(-c2csc3nc(C(C)C)oc(=O)c23)cc1OC	-1	0	-12	-1	23
COc1ccc(CNC(=O)[C@H](CCSC)NC(=O)N2CCn3c2nc2ccccc23)cc1	-28	-2	-45	-3	-9
O=C(c1cc2nc(-c3ccccc3)cc(C(F)(F)F)n2n1)N1CCN2CCCC2C1 (stereo not given)	-3	-5	-3	9.1*	18
c1ccc(CN2CCC(Nc3nc(-c4cccs4)nc4ccccc34)CC2)cc1	-51	-3	59*	3	-28
O=C1NC(=O)/C(=C\c2ccc(O)cc2O)S1	7	6.0*	-1	2	38
COc1ccc(-n2nc3c(N4CCC(C(=O)NCc5ccccc5C)CC4)nnc(C)c3c2C)cc1	-26	11*	18	3	23
C/C(=N\NC(N)=S)c1ccc(-n2ccnc2)cc1	0	-2	-4	10.0*	-4
Cc1ccc2c(c1)C1C=CCC1C(C(=O)O)N2 (stereo not given)	37*	-1	-6	-1	60*
CCCn1c2ccc(F)cc2c2nnc(SCCN3CCCCC3)nc21	10	-1	-3	5	9
COc1ccc(C(=O)Oc2ccc(F)cc2C(=O)/C=C/c2ccc(OC)c(OC)c2)cc1	-26	-2	-15	-2	0
Cc1c(OC(C)C(=O)NCC(O)c2ccccc2)ccc2c3c(c(=O)oc12)CCCC3 (stereo not given)	0	2	-37	11*	8
COc1cccc(NC(=O)c2ccccc2NS(C)(=O)=O)c1	0	-5	94*	0	-1

Source: PubChem (several laboratories)
